Test results from paper PMC2756606 (Organic letters, 2009).
Read-outs that look alike come from different tables or passages of the source.

Tests used:
[1] = system: mouse-isolated vas deferens, δ-opioid receptor (antagonism of δ-agonist DPDPE); assay: mouse-isolated vas deferens; assay type: biochemical; details: MVD assay against δ-agonist DPDPE; n=8
[2] = target: δOR (δ-opioid receptor) in HCT116 colon carcinoma cells engineered to express the δOR (Homo sapiens, UniProt P41143); assay: competitive binding assay, time-resolved fluorescence; details: TRF competitive binding; HCT116 cells expressing δOR
In short: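 Purified test compounds were run in a competition format on whole HCT116 colon carcinoma cells engineered to express δOR. Ki was derived from a fitted competition curve, with R2 reported for the fit.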

[3] = system: HCT116/δOR and parental HCT116 tumors in SCID mice; assay type: in vivo, mouse; details: 10 μg i.v. (tail vein), 15 min post-injection, not shown
δ-opioid receptor = details: cited from earlier work

## CC[N+]1=C(C=CC=CC=C2N(CCCCCC(=O)NCCN3C(=O)CC(SCCC(=O)NCCCC[C@H](NC(=O)[C@@H]4Cc5ccccc5CN4C(=O)[C@@H](N)Cc4c(C)cc(O)cc4C)C(=O)O)C3=O)c3ccc(S(=O)(=O)O)cc3C2(C)C)C(C)(C)c2cc(S(=O)(=O)[O-])ccc21 (some centres unmarked) [Ligand 1]
[1]
  inhibitory potency, Ke: 37 ± 9 pM
[2]
  affinity of labeled ligand compared with unlabeled counterpart (ligand 6): equipotent to its unlabeled counterpart
[3]
  systemic distribution, fluorescence intensity maps: systemic presence of the compound with high intensity throughout the animal

## Dmt-Tic-Lys-NH2
δ-opioid receptor; reported radioligand binding assays, compared with TRF results
  Ki: 710 pM

## H-Dmt-Tic-Lys(Ac)-OH
δ-opioid receptor; δ-receptor affinity in radioligand binding assays
  Ki: 47 pM
